Source: PubChem
A3A deaminase – blocks human APOBEC3A ssDNA deamination; recombinant A3A, FAM/TAMRA ssDNA deamination fluorescence; P31941; 330,000 tested, 0.41% active; inhibition, % at 20 µM;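 active = at least 40% inhibition at 20 µM here, with at most 30% in a related deaminase screen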
Target sequence (P31941 whole entry, looked up): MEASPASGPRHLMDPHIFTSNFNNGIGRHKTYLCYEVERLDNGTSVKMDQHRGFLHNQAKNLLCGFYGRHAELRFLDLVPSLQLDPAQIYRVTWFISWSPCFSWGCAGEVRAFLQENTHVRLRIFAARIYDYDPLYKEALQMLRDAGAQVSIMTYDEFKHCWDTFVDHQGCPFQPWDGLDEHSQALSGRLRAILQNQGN
A3G deaminase – blocks human APOBEC3G single-stranded DNA deamination; Q9HC16; inhibition, % at 20 µM; AID 493012; recombinant A3G, ssDNA deamination FAM/TAMRA fluorescence; 330,000 tested, 0.28% active;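 active = inhibition of at least 40% at 20 µM, with no more than 30% in the related APOBEC3A deaminase screen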
Target sequence (Q9HC16 whole entry, looked up): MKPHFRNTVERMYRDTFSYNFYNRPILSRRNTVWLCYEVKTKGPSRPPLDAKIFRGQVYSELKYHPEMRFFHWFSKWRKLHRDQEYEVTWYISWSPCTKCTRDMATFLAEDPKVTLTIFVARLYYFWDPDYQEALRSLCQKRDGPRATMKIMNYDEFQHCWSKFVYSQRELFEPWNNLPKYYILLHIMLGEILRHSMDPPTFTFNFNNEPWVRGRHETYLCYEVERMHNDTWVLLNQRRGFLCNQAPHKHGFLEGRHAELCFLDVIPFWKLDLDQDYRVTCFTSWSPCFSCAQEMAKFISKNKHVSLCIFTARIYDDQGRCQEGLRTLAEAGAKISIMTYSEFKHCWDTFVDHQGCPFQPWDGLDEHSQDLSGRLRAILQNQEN
UBC9 SUMO inh – SUMOylation inhibition; AID 2006; 290,000 tested, 0.36% active; inhibition, % at 35 µM; P63279; HTRF SUMOylation assay, SAE1/SAE2 + UBC9, in vitro; in the data active = inhibition above about 50%, passing the limit was not always enough
PfGluPho inh – PfG6PD (Plasmodium falciparum) enzyme inhibition; 350,000 tested, 0.78% active; AID 504690; inhibition, % at 20 µM; PfGluPho enzyme, NADPH resazurin-diaphorase fluorescence;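 active = inhibition reaching at least a set limit at 20 µM in the primary screen, cut at about 59% in these data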
PfM18AAP inh-1 – blocks P. falciparum M18 aspartyl aminopeptidase. inhibition, % at 7.35 µM. recombinant PfM18AAP, H-Glu-NHMec fluorogenic cleavage. AID 1822. 290,000 tested, 1.2% active;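 active = inhibition above the campaign mean inhibition over all tested compounds plus 3 SD, cut at about 28% in these data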
HKDC1 inh – blocks human hexokinase HKDC1 activity. recombinant HKDC1, G6PDH/diaphorase resazurin coupled fluorescence. 340,000 tested, 0.16% active. inhibition, % at 20 µM. AID 493160. Q2TB90;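 active = inhibition above about 35% when tested at 20 µM, limit read from the data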
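System: Recombinant HKDC1 hexokinase | Amount: HKDC1 at 5 µg/mL | Reagent: Glucose with 1 mM ATP | Doses: Single 20 µM dose | Incubation: Reaction time 90 min, room temperature, protected from light | Signal: Coupled resazurin fluorescence, excitation 525 nm, emission 613 nm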
PfM18AAP inh-2 – PfM18AAP inhibition, confirmation; AID 2170; recombinant PfM18AAP, H-Glu-NHMec fluorogenic cleavage; inhibition, % at 7.35 µM; 2,400 tested, 28% active; shares compounds with PfM18AAP inh-1;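 active = mean inhibition over replicate wells above the hit cutoff set for the earlier primary screen, cut at about 29% in these data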
CTSL1 confirm – counter-screen for PFM18AAP inhibitors: confirmation of human cathepsin L inhibitors; shares compounds with PfM18AAP inh-1; purified cathepsin L1, Z-Leu-Arg-MCA fluorescence; inhibition, % at 5.96 µM; 2,400 tested, under 10 active;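 active = average inhibition across replicates above the hit cutoff set in the earlier primary screen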
A3A conf – confirmation of human APOBEC3A DNA deaminase inhibitors. 1,400 tested, 63% active. recombinant A3A, ssDNA deaminase UDG fluorescence assay. inhibition, % at 20 µM. shares compounds with A3A deaminase;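 active = inhibition reaching a set limit, 80% of the first screen's cutoff, at 20 µM in any replicate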
UDG A3A counter – inhibits UDG, flagging false APOBEC3A inhibitors. inhibition, % at 20 µM. AID 504714. UDG counterscreen, FAM/TAMRA uracil oligo fluorescence. 1,000 tested, under 10 active. shares compounds with A3A deaminase; call rule not given here
APOBEC3G confirm – APOBEC3G (human) deaminase inhibition, confirmed | shares compounds with A3G deaminase | recombinant A3G ssDNA deaminase, UDG/FAM-TAMRA fluorescence | inhibition, % at 20 µM | 890 tested, 72% active;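 active = inhibition reaching a set limit in any replicate at 20 µM, the limit being 80% of the first screen's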
UDG ctr A3G – inhibits E. coli UDG, flagging false APOBEC3G inhibitors | UDG counterscreen, FAM/TAMRA oligo fluorescence | 710 tested, under 10 active | inhibition, % at 20 µM | shares compounds with A3G deaminase;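 active = compounds giving 40% or more inhibition at 20 µM in any one of the three replicates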;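 note: inhibitors lower the FAM signal released by uracil excision and alkaline cleavage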
A number is an active result; i = inactive; nt = not tested or not shown. This is a sample that favours compounds with a hit; in the whole collection about 2.4% have one here.

SMILES | A3A deaminase | A3G deaminase | UBC9 SUMO inh | PfGluPho inh | PfM18AAP inh-1 | HKDC1 inh | PfM18AAP inh-2 | CTSL1 confirm | others
O=C(NCC(=O)N1CCN(Cc2ccccc2)CC1)c1ccc(Br)cc1 | i | i | i | i | i | i | nt | nt
O=C(Oc1cccc(C(=S)N2CCCCC2)c1)c1ccccc1 | i | i | i | i | i | i | nt | nt
CCOc1ccc(C(=O)Nc2cc3c(cc2N2CCCC2)n(CC)c(=O)n3CC)cc1OCC | i | i | i | i | i | i | nt | nt
COc1cc(C(=O)Nc2ccc3c(c2)C(=O)c2ccccc2C3=O)cc(OC)c1OC | nt | nt | i | i | i | i | nt | nt
C=CCn1c(-c2sccc2C)n[nH]c1=S | i | 44.4 | i | i | 31.9 | i | i | i | APOBEC3G confirm=i
Cc1ccc(C(=S)N2CCN(Cc3ccccc3)CC2)s1 | i | i | i | i | 35 | i | i | i
CCn1c(SCC(=O)c2cc(C)n(C)c2C)nnc1-c1ccccc1 | i | i | i | i | i | i | nt | nt
COc1cc(/C=N/O)cc(Br)c1OC | i | i | i | i | i | i | nt | nt
CCOC(=O)c1sc(N=NC2=C(O)CCCC2=O)c(C(=O)OCC)c1C | 40.3 | i | i | i | 34.6 | i | i | i | A3A conf=18.2;UDG A3A counter=i
COc1cc([N+](=O)[O-])ccc1NC(=O)NNC(=O)c1sccc1C | i | i | i | i | 52.7 | i | 44.6 | i
COC(=O)c1oc2c(c1C)C(=O)CC(C)(C)C2 | i | i | i | i | i | i | nt | nt
O=C(CSc1nc2ccccc2s1)Nc1ncccn1 | i | i | i | i | i | i | nt | nt
CCN1CCC2(CC1)C(C#N)=C(N)Oc1c2sc2nc(C)cc(C)c12 | i | i | i | i | 33 | i | i | i
CCOCCCn1c(=O)c2ccccc2n2c(=S)[nH]nc12 | i | 42.5 | i | i | 46.0 | i | i | i | APOBEC3G confirm=62.2;UDG ctr A3G=i
COc1ccc(NC(=S)c2ccc3ccccc3n2)cc1 | i | 62.3 | i | i | 47.3 | i | i | i | APOBEC3G confirm=62.5;UDG ctr A3G=i
CCOc1ccc(S(=O)(=O)N(CC(=O)N/N=C/c2ccc(-c3ccc([N+](=O)[O-])cc3)o2)c2ccccc2)cc1 | 66 | i | i | i | i | i | nt | nt | A3A conf=37;UDG A3A counter=i
CN(C)/C=C/c1oc2ccc(O)cc2c1[N+](=O)[O-] | i | i | i | i | 35.8 | i | i | i
O=C(CSc1nc2[nH]ncc2c(=O)[nH]1)N1CCCCC1 | nt | nt | i | i | 34 | i | i | i
CCn1c(SCC(=O)c2ccc(O)c(O)c2)nnc1-c1ccccc1 | i | i | i | i | 41 | i | i | i
COC(=O)CCC(=O)Nc1sc(C)c(C)c1C(N)=O | i | 56.6 | i | i | 42.8 | i | i | i | APOBEC3G confirm=54.6;UDG ctr A3G=i
COc1ccc(CC(=O)Nc2cccc3ncccc23)cc1OC | i | i | i | i | i | i | nt | nt
Cc1c(Cl)cnc(NC(=O)COC(=O)/C=C/c2ccco2)c1Cl | i | i | nt | i | nt | i | nt | nt
CSc1nc(-c2ccco2)nn1C(=O)c1ccccc1 | i | i | i | i | i | i | nt | nt
O=C(CCC(=O)Nc1ccc(F)cc1)N/N=C/c1ccc(O)cc1 | i | i | i | i | i | i | nt | nt
O=C(CSc1nc2[nH]ncc2c(=O)[nH]1)c1ccccc1 | i | i | i | i | 48 | i | 40 | i
SMILES | A3A deaminase | A3G deaminase | UBC9 SUMO inh | PfGluPho inh | PfM18AAP inh-1 | HKDC1 inh | PfM18AAP inh-2 | CTSL1 confirm | others
COc1ccc(/C=N/n2c(-c3n[nH]c4c3CCC4)n[nH]c2=S)c(OC)c1OC | i | 49 | i | i | i | i | nt | nt | APOBEC3G confirm=82;UDG ctr A3G=i
O=C(O)c1ccc(/C=C2/SC(=S)N(Cc3ccccc3)C2=O)cc1 | nt | nt | i | i | i | i | nt | nt
CC/C(Cc1ccccc1)=N\NC(=O)c1cc([N+](=O)[O-])cc([N+](=O)[O-])c1 | i | i | i | i | 41.3 | i | i | i
CCCC(=O)Nc1ccc2nc(SCC(=O)Nc3ccc(N4CCOCC4)c(Cl)c3)sc2c1 | 63 | i | i | i | i | i | nt | nt | A3A conf=46;UDG A3A counter=i
Cc1cc(F)ccc1S(=O)(=O)N(C(=O)c1ccncc1)c1ccc(OC(=O)c2ccncc2)cc1 | i | i | i | i | i | i | nt | nt
O=C(CSc1cn[nH]n1)Nc1cccc(C(=O)O)c1 | i | 62.3 | i | i | 53.7 | i | i | i | APOBEC3G confirm=86.9;UDG ctr A3G=i
Nc1cc(C(F)(F)F)ccc1C(=O)O | i | i | i | nt | i | nt | nt | nt
COc1cc(NC(=S)NCCCO)c(OC)cc1Cl | i | i | i | i | i | i | nt | nt
Cc1cc(C)c(NC(=O)CNC(=O)c2ccccc2SCC(=O)N2CCCC2)c(C)c1 | i | i | nt | i | nt | i | nt | nt
COCCN(CCOC)Cc1c(O)ccc2c1O/C(=C\c1ccco1)C2=O | 56.4 | i | i | i | 38.1 | i | i | i | A3A conf=26.6;UDG A3A counter=i
NNc1nc2c(-c3ccc(Cl)cc3)nnn2c2ccccc12 | i | i | i | i | i | i | nt | nt
O=C1CN(S(=O)(=O)c2cccc(Cl)c2Cl)CCN1 | i | i | nt | i | nt | i | nt | nt
Cc1c(C)c2ccc(OCC(=O)Nc3cccnc3)c(C)c2oc1=O | i | i | i | i | i | i | nt | nt
CCOC(=O)c1c(NC(=O)Cn2ccsc2=N)sc(C)c1C | 56.8 | i | i | i | i | i | nt | nt | A3A conf=i
O=C(/C=C/c1ccc2c(c1)OCO2)c1cccnc1 | i | i | i | i | i | i | nt | nt
O=C(/C=C/c1ccccc1)c1cc(Br)ccc(=O)c1O | 41.2 | i | i | i | 54.5 | i | i | i | A3A conf=40.4
COc1ccc2nc(NC(=O)Cn3cnc4c(=O)n(C)c(=O)n(C)c43)sc2c1 | i | i | i | i | i | i | nt | nt
COc1ccc(C(=O)n2cnc(N)n2)cc1 | i | i | i | i | 34 | i | 54 | i
Cc1ccc(NC(=S)c2ccc3ccccc3n2)c(C)c1 | i | 46.1 | i | i | 42.1 | i | i | i | APOBEC3G confirm=21.7;UDG ctr A3G=i
COc1ccc(NC(=O)COC(=O)c2cc3c(s2)CCC3)cc1 | 40.5 | i | nt | i | nt | i | nt | nt | A3A conf=32.5;UDG A3A counter=i
O=C(O)C/C(=C\c1ccc2c(c1)OCO2)c1nc2ccccc2s1 | i | i | i | i | i | i | nt | nt
CN(C)Cc1cc(C(C)(C)C)cc(C(C)(C)C)c1O | i | i | i | i | i | i | nt | nt
Cc1ccn(CCC(=O)N2CCc3ccccc32)n1 | 91 | i | i | i | i | i | nt | nt | A3A conf=i;UDG A3A counter=i
